Assay [1] concerns the target T1, Trifunctional purine biosynthetic protein adenosine-3 (Homo sapiens, UniProt P22102).
T1 sequence (P22102 whole entry): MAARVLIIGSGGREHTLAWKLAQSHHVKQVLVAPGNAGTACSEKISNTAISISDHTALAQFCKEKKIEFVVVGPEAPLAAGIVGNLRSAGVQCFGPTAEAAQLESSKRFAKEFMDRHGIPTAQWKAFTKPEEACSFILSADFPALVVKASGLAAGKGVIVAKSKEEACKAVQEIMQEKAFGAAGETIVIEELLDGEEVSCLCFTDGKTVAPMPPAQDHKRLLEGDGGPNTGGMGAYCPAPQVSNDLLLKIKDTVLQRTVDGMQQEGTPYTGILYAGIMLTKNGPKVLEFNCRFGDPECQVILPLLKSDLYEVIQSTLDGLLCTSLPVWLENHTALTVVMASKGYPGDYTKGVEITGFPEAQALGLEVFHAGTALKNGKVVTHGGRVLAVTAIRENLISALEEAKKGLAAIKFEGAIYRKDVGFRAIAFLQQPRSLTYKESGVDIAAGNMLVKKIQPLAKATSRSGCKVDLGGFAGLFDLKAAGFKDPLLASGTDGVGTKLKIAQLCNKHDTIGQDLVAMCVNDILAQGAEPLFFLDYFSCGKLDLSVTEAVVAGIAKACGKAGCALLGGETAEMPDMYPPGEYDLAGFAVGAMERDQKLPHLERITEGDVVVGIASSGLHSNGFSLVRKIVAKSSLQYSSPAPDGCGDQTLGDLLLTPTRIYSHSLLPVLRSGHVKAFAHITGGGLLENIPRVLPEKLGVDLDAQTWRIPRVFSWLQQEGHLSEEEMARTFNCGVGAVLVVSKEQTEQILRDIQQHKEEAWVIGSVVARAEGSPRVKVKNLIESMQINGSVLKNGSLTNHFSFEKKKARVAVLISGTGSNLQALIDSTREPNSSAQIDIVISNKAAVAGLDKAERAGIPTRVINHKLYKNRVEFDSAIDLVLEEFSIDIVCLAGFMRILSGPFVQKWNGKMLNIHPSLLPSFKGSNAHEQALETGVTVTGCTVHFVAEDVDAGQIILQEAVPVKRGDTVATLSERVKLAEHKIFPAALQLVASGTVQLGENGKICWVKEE
Put plainly: Inhibition of human recombinant GAR Tfase.

Assay [2] has as its target Bifunctional purine biosynthesis protein ATIC (Homo sapiens, UniProt P31939). As to the kind of experiment: Inhibition of human recombinant AICAR Tfase. The essentials: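 Recombinant human AICAR Tfase assayed by a previously described method. Reaction kinetics were followed for 2 min after initiation. Ki was derived from Dixon plots.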
For assay [3], the system named is CCRF-CEM. As to the kind of experiment: Antiproliferative activity against human CCRF-CEM cell line. The format is functional, cell-based. The essentials: (§1)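 CCRF-CEM human leukemia cells (parental or variant line) were continuously exposed to the test compounds for 72 h, and growth inhibition was then measured.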
For assay [4], the system named is CCRF-CEM. Put plainly: Antiproliferative activity against human CCRF-CEM cell line in presence of thymidine. The format is functional, cell-based.
Assay [5] deals with CCRF-CEM. As to the kind of experiment: Antiproliferative activity against human CCRF-CEM cell line in presence of hypoxanthine. It counts as functional, cell-based.
Assay [6] relates to CCRF-CEM. Put plainly: Antiproliferative activity against FPGS-deficient CCRF-CEM cell line. The note with it: Homo sapiens. It counts as functional, cell-based. The essentials: as §1
In assay [7] the test system is CCRF-CEM. As to the kind of experiment: Antiproliferative activity against reduced folate carrier-deficient CCRF-CEM cell line. The note with it: Homo sapiens. It counts as functional, cell-based. The essentials: as §1

SMILES strings stand for the structures.

For orientation: Ki means the equilibrium dissociation constant of an inhibitor or competing ligand from its target. A word on the IC50: it is the concentration at which inhibition is half-maximal.

Bifunctional purine biosynthesis protein ATIC, sequence (P31939 whole entry): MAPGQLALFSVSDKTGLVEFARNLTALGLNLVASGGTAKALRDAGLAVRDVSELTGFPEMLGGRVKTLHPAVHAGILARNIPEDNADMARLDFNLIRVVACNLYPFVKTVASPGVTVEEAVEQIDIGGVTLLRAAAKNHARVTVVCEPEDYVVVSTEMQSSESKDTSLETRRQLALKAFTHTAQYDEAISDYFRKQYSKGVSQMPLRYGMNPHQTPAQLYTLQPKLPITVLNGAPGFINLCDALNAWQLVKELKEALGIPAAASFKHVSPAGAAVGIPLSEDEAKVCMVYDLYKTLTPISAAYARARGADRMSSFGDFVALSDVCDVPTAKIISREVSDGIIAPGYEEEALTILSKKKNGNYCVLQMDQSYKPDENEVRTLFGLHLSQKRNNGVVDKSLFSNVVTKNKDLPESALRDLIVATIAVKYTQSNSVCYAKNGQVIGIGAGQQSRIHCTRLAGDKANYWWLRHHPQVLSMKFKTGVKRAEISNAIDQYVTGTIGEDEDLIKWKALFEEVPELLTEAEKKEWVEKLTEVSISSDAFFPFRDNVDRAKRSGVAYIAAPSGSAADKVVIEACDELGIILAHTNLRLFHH

For the compound `Nc1nc(N)c(CCCC(C(=O)C(F)(F)F)c2ccc(C(=O)NCC(=O)O)cc2)c(O)n1` (stereo unspecified), the values for the inhibition constant Ki in assay [1] and in assay [2] were 21 µM and over 100 µM, respectively. In addition, the IC50 with CCRF-CEM [3], with CCRF-CEM [4], in the assay with CCRF-CEM [5], in the assay with CCRF-CEM [6] and in the assay on CCRF-CEM [7] was over 100 µM throughout.
Take `Nc1nc(N)c(CCCC(C(=O)C(F)(F)F)c2ccc(C(=O)NC(CCC(=O)O)C(=O)O)cc2)c(O)n1` (stereo unspecified): the Ki in assay [2] was over 100 µM. The IC50 in the assay with CCRF-CEM [3] is 0.016 µM; in the assay on CCRF-CEM [4], 0.017 µM; with CCRF-CEM [5] it was over 100 µM; with CCRF-CEM [6], over 100 µM; in the assay with CCRF-CEM [7], over 100 µM.
In the case of `Nc1nc(N)c(CCCC(C(=O)C(F)(F)F)c2ccc(C(=O)NCc3nnn[nH]3)cc2)c(=O)[nH]1` (stereo unspecified), the Ki in assay [1] was 5 µM; in assay [2], over 100 µM. The half-inhibitory concentration (IC50) with CCRF-CEM [3] was 10 µM; in the assay with CCRF-CEM [4], 30 µM; with CCRF-CEM [5], over 100 µM; with CCRF-CEM [6] it was 40 µM; with CCRF-CEM [7], 30 µM.
In the case of `Nc1nc(N)c(CCCC(C(=O)C(F)(F)F)c2ccc(C(=O)N[C@@H](CCc3nnn[nH]3)C(=O)O)cc2)c(=O)[nH]1` (stereo partly specified), the Ki came to 0.13 µM in assay [1] and 46 µM in assay [2]. Also, the half-inhibitory concentration (IC50) in the assay with CCRF-CEM [3] is 0.04 µM; with CCRF-CEM [4], 0.09 µM; in the assay on CCRF-CEM [5], over 100 µM; in the assay with CCRF-CEM [6], 0.05 µM; with CCRF-CEM [7], 10 µM.
As for `Nc1nc2c(c(=O)[nH]1)C[C@@H](CCc1ccc(C(=O)N[C@@H](CCC(=O)O)C(=O)O)cc1)CN2` [LOMETREXOL], in assay [2], the Ki was over 100 µM. Further, the values for the IC50 in the assay with CCRF-CEM [3], in the assay with CCRF-CEM [5] and with CCRF-CEM [6] were 0.2 µM, over 100 µM and 25 µM, respectively.
